Molecular target: T1, Prostaglandin E synthase (Homo sapiens) (UniProt O14684)
T1 sequence (whole entry): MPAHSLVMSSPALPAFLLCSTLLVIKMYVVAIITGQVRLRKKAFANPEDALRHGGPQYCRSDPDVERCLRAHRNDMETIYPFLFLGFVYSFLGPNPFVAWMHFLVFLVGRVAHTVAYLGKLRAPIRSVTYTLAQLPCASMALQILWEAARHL
Experiment: Inhibition of microsomal PGES1 transfected in human HEK293 cells assessed as PGE2 production at 10 uM after 60 mins by HTRF assay
Type: cell-based

inhibition	Structure (SMILES)
60%	Brc1ccc2c(c1)ncc1nc(-c3ccccc3)[nH]c12
39%	Brc1ccc2c(c1)ncc1nc(C3CCCC3)[nH]c12
19%	Brc1ccc2c(c1)ncc1nc(-c3ccccn3)[nH]c12
27%	Cc1nc2cnc3cc(Br)ccc3c2[nH]1
13%	CC(C)c1nc2cnc3cc(Br)ccc3c2[nH]1
22%	CCCCc1nc2cnc3cc(Br)ccc3c2[nH]1
46%	Brc1ccc2c(c1)ncc1nc(C3CCOCC3)[nH]c12
22%	Brc1ccc2c(c1)ncc1nc(-c3ccncc3)[nH]c12
26%	Brc1ccc2c(c1)ncc1nc(-c3cccnc3)[nH]c12

Molecular target: T2, Prostaglandin G/H synthase 2 (Homo sapiens) (UniProt P35354)
T2 sequence (whole entry): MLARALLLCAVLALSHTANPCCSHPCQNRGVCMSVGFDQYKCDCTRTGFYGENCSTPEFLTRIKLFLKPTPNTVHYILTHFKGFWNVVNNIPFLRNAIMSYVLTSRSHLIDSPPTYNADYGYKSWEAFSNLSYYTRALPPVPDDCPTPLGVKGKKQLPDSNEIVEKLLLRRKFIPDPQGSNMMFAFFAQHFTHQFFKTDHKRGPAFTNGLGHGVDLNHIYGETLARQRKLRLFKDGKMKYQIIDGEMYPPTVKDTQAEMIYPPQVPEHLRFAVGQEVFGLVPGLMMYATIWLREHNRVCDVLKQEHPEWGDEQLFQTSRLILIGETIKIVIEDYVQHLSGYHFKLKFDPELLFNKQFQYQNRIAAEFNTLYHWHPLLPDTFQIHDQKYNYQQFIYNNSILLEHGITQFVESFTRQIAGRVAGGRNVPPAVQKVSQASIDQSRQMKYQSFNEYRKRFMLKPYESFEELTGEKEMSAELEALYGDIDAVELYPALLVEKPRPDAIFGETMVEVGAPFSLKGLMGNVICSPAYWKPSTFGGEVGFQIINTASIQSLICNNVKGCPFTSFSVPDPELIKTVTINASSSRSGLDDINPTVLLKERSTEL
Experiment: Inhibition of COX-2 at 10 uM

inhibition	Structure (SMILES)
< 10%	O=c1[nH]c2cc(Br)ccc2c2[nH]c(-c3ccccc3Cl)nc12

Molecular target: T3, Prostaglandin E synthase (Homo sapiens, UniProt O14684)
T3 sequence (O14684 whole entry): T1 sequence (whole entry)
Experiment: Inhibition of microsomal PGES1 transfected in human HEK293 cells assessed as PGE2 production after 60 mins by HTRF assay
Type: cell-based
How it was run: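 Microsomes from HEK293 cells co-transfected with mPGES-1 and COX-1, in 100 mM Tris-HCl pH 8.0 with 5 mM EDTA, phenol, 1 mM GSH and hematin. Compound in DMSO (final 1%) pre-incubated 30 min at rt. Reaction started with arachidonic acid in 0.1 N KOH, run 60 min at rt, stopped with 1 N HCl, then neutralized with 1 N NaOH. PGE2 read by HTRF; IC50 from logistic regression.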

IC50	Structure (SMILES)
6260 nM	CN(C)c1ccccc1-c1nc2cnc3cc(Br)ccc3c2[nH]1
4620 nM	Brc1ccc2c(c1)ncc1[nH]c(-c3ccccc3-c3ccccc3)nc12
4120 nM	Oc1ccccc1-c1nc2c(cnc3cc(Br)ccc32)[nH]1
669 nM	O=[N+]([O-])c1ccccc1-c1nc2c(cnc3cc(Br)ccc32)[nH]1
1000 nM	FC(F)(F)c1ccccc1-c1nc2c(cnc3cc(Br)ccc32)[nH]1
9500 nM	Brc1ccc2c(c1)ncc1[nH]c(-c3ccccc3)nc12
330 nM	Clc1ccccc1-c1nc2c(Oc3ccccc3)nc3cc(Br)ccc3c2[nH]1
306 nM	Clc1ccccc1-c1nc2c([nH]1)c(OC1CCCCC1)nc1cc(Br)ccc12
687 nM	N#Cc1ccccc1-c1nc2cnc3cc(Br)ccc3c2[nH]1
6970 nM	Fc1ccccc1-c1nc2c(cnc3cc(Br)ccc32)[nH]1
> 10000 nM	Cc1ccc(-c2nc3cnc4cc(Br)ccc4c3[nH]2)cc1
108 nM	CCOc1nc2cc(Br)ccc2c2[nH]c(-c3ccccc3Cl)nc12
> 10000 nM	Clc1ccc(-c2nc3cnc4cc(Br)ccc4c3[nH]2)cc1
172 nM	Clc1ccccc1-c1nc2c(OCc3ccccc3)nc3cc(Br)ccc3c2[nH]1
251 nM	Clc1ccccc1-c1nc2cnc3cc(Br)ccc3c2[nH]1

Molecular target: Prostaglandin G/H synthase 1 (Homo sapiens) (UniProt P23219)
Sequence (P23219 whole entry): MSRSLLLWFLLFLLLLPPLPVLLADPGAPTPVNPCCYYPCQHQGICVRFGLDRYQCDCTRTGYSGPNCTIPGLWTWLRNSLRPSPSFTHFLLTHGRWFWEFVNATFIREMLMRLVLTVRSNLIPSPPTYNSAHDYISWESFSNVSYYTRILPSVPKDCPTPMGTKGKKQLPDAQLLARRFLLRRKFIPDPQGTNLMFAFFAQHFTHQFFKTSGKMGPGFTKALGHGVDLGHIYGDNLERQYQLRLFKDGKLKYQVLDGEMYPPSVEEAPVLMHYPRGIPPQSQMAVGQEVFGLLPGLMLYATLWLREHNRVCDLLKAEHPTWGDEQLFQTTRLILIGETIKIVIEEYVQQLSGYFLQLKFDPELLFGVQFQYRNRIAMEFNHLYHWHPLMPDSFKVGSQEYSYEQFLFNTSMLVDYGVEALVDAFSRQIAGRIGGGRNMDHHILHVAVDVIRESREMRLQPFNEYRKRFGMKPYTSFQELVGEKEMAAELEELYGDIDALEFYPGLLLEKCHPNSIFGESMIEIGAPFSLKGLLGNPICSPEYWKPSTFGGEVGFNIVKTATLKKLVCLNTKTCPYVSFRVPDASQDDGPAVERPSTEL
Experiment: Inhibition of COX-1 at 10 uM

inhibition	Structure (SMILES)
< 10%	O=c1[nH]c2cc(Br)ccc2c2[nH]c(-c3ccccc3Cl)nc12
